# Results published in ChEMBL document CHEMBL3784969, “Pharmacokinetics of flutamide in patients with renal insufficiency” (Br J Clin Pharmacol, 1999).
# Legend:
# [1] = Drug excretion in urine of patient (3 patients) with renal insufficiency assessed as hydroxy flutamide at 250 mg, po administered as single dose by gas chromatography; assay type: ADME, organism-based; conditions: human, in vivo
# Procedure, shortened: (§1)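 Males grouped by 24 h CLcr normalised to body surface area (>80, 50–80, 30–49, 5–29 ml min−1 1.73 m−2), fasted 10 h pre-dose and 4 h post-dose, given a single oral 250 mg flutamide dose. Plasma sampled 0–96 h; urine collected in blocks to 96 h. Flutamide and hydroxyflutamide measured by GC with electron-capture detection. Renal CL = Ae(0,96 h)/AUC(0,96 h); t1/2 = 0.693/λz.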
# Homo sapiens [2] = experiment: Cmax in patient (7 patients) with renal insufficiency assessed as hydroxy flutamide at 250 mg, po administered as single dose by gas chromatography; assay type: ADME, organism-based; set-up: dose 250 mg, route oral; conditions: in vivo
# Homo sapiens [3] = experiment: Final time point in terminal phase in patient (3 patients) with renal insufficiency at 250 mg, po administered as single dose by gas chromatography; assay type: ADME, organism-based; conditions: in vivo; procedure, shortened: as §1
# [4] = AUC (0 to 24 hrs) in patient (4 patients) with renal insufficiency at 250 mg, po administered as single dose by gas chromatography; assay type: ADME, organism-based; set-up: dose 250 mg, time < 24 hr, route oral; conditions: human, in vivo
# [5] = AUC (0 to 96 hrs) in patient (3 patients) with renal insufficiency at 250 mg, po administered as single dose by gas chromatography; assay type: ADME, organism-based; set-up: time < 96 hr, dose 250 mg, route oral; conditions: human, in vivo
# [6] = AUC (0 to 96 hrs) in patient (6 patients) with renal insufficiency at 250 mg, po administered as single dose 4 hrs prior to hemodialysis treatment measured at starting time of dialysis and post dialysis treatment by gas chromatography; assay type: ADME, organism-based; set-up: dose 250 mg, time < 96 hr, route oral; conditions: human, in vivo
# Homo sapiens [7] = experiment: Terminal half life in patient (6 patients) with renal insufficiency assessed as hydroxy flutamide at 250 mg, po administered as single dose by gas chromatography; assay type: ADME, organism-based; conditions: in vivo; procedure, shortened: as §1
# [8] = Drug recovery in dialysate of patient (6 patients) with renal insufficiency assessed as hydroxy flutamide at 250 mg, po administered as single dose 4 hrs prior to hemodialysis treatment measured during dialysis treatment by gas chromatography; assay type: ADME, organism-based; conditions: human, in vivo
# Procedure, shortened: (§2)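 Group V haemodialysis males (CLcr <5 ml min−1 1.73 m−2). Single oral 250 mg flutamide (two 125 mg capsules) right after HD; after 14-day washout, same dose 4 h before HD lasting 2–4 h. Venous samples to 48 h, arterial/venous during HD, dialysate in hourly blocks. GC with 63Ni electron-capture detection. CL(HD) = dialysate Ae(HD)/arterial AUC(HD); renal CL = Ae(0,48)/AUC(0,48 h).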
# [9] = AUClast in patient (3 patients) with renal insufficiency at 250 mg, po administered as single dose by gas chromatography; assay type: ADME, organism-based; set-up: dose 250 mg, time 0 - last, route oral; conditions: human, in vivo
# Homo sapiens [10] = experiment: Final time point in terminal phase in patient (4 patients) with renal insufficiency at 250 mg, po administered as single dose by gas chromatography; assay type: ADME, organism-based; conditions: in vivo; procedure, shortened: as §1
# Homo sapiens [11] = experiment: AUClast in patient (7 patients) with renal insufficiency at 250 mg, po assessed as hydroxy flutamide administered as single dose by gas chromatography; assay type: ADME, organism-based; set-up: dose 250 mg, time 0 - last, route oral; conditions: in vivo
# Homo sapiens [12] = experiment: Toxicity in patient with renal insufficiency assessed as dizziness at 250 mg, po administered as single dose; assay type: organism-based; conditions: in vivo
# Procedure, shortened: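 26 male subjects in groups by 24 h creatinine clearance (normalized to body surface area): >80, 50–80, 30–49, 5–29, <5 ml min−1 1.73 m−2 on haemodialysis. Given as two 125 mg capsules after a 10 h fast, continued 4 h post-dose. Prescription drugs withheld for the same period. Subjects confined 12 h pre-dose to 48 h post-dose, with adverse events compared across renal-function groups.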
# Homo sapiens [13] = experiment: Final time point in terminal phase in patient (3 patients) with renal insufficiency assessed as hydroxy flutamide at 250 mg, po administered as single dose by gas chromatography; assay type: ADME, organism-based; conditions: in vivo; procedure, shortened: as §1
# Homo sapiens [14] = experiment: Tmax in patient (7 patients) with renal insufficiency assessed as hydroxy flutamide at 250 mg, po administered as single dose by gas chromatography; assay type: ADME, organism-based; conditions: in vivo; procedure, shortened: as §1
# Homo sapiens [15] = experiment: AUC (0 to 96 hrs) in patient (7 patients) with renal insufficiency at 250 mg, po assessed as hydroxy flutamide administered as single dose by gas chromatography; assay type: ADME, organism-based; set-up: time < 96 hr, dose 250 mg, route oral; conditions: in vivo
# Homo sapiens [16] = experiment: Final time point in terminal phase in patient (6 patients) with renal insufficiency at 250 mg, po administered as single dose 4 hrs prior to hemodialysis treatment measured at starting time of dialysis and post dialysis treatment by gas chromatography; assay type: ADME, organism-based; conditions: in vivo; procedure, shortened: as §2
# Homo sapiens [17] = experiment: AUC in patient with renal insufficiency at 250 mg, po administered first dose followed by 14 days wash out period and administered second dose 4 hrs prior to hemodialysis measured during hemodialysis treatment by gas chromatography; assay type: ADME, organism-based; conditions: in vivo; procedure, shortened: as §2
# [18] = AUClast in patient (6 patients) with renal insufficiency at 250 mg, po administered as single dose 4 hrs prior to hemodialysis treatment measured at starting time of dialysis and post dialysis treatment by gas chromatography; assay type: ADME, organism-based; set-up: dose 250 mg, route oral, time 0 - last; conditions: human, in vivo
# Homo sapiens [19] = experiment: Final time point in terminal phase in patient (4 patients) with renal insufficiency assessed as hydroxy flutamide at 250 mg, po administered as single dose by gas chromatography; assay type: ADME, organism-based; conditions: in vivo; procedure, shortened: as §1
# [20] = Drug excretion in urine of patient (6 patients) with renal insufficiency assessed as hydroxy flutamide at 250 mg, po administered as single dose 4 hrs prior to hemodialysis treatment measured at starting time of dialysis and post dialysis treatment by gas chromatography; assay type: ADME, organism-based; conditions: human, in vivo; procedure, shortened: as §2
# Homo sapiens [21] = experiment: Cmax in patient (3 patients) with renal insufficiency assessed as hydroxy flutamide at 250 mg, po administered as single dose by gas chromatography; assay type: ADME, organism-based; set-up: dose 250 mg, route oral; conditions: in vivo
# [22] = Drug excretion in urine of patient (6 patients) with renal insufficiency at 250 mg, po administered as single dose 4 hrs prior to hemodialysis treatment measured at starting time of dialysis and post dialysis treatment by gas chromatography; assay type: ADME, organism-based; conditions: human, in vivo; procedure, shortened: as §2
# Homo sapiens [23] = experiment: AUC (0 to 96 hrs) in patient (6 patients) with renal insufficiency at 250 mg, po assessed as hydroxy flutamide administered as single dose by gas chromatography; assay type: ADME, organism-based; set-up: dose 250 mg, time < 96 hr, route oral; conditions: in vivo
# [24] = AUC (0 to 96 hrs) in patient (4 patients) with renal insufficiency at 250 mg, po administered as single dose by gas chromatography; assay type: ADME, organism-based; set-up: time < 96 hr, dose 250 mg, route oral; conditions: human, in vivo
# Homo sapiens [25] = experiment: Tmax in patient (6 patients) with renal insufficiency assessed as hydroxy flutamide at 250 mg, po administered as single dose by gas chromatography; assay type: ADME, organism-based; conditions: in vivo; procedure, shortened: as §1
# Homo sapiens [26] = experiment: Final time point in terminal phase in patient (6 patients) with renal insufficiency assessed as hydroxy flutamide at 250 mg, po administered as single dose 4 hrs prior to hemodialysis treatment measured at starting time of dialysis and post dialysis treatment by gas chromatography; assay type: ADME, organism-based; conditions: in vivo; procedure, shortened: as §2
# Homo sapiens [27] = experiment: Cmax in patient (6 patients) with renal insufficiency assessed as hydroxy flutamide at 250 mg, po administered as single dose by gas chromatography; assay type: ADME, organism-based; set-up: dose 250 mg, route oral; conditions: in vivo
# [28] = Renal clearance in patient (3 patients) with renal insufficiency at 250 mg, po administered as single dose by gas chromatography; assay type: ADME, organism-based, Kidney; conditions: human, in vivo; procedure, shortened: as §1
# [29] = AUClast in patient (4 patients) with renal insufficiency at 250 mg, po administered as single dose by gas chromatography; assay type: ADME, organism-based; set-up: dose 250 mg, time 0 - last, route oral; conditions: human, in vivo
# Homo sapiens [30] = experiment: AUC (0 to infinity) in patient (6 patients) with renal insufficiency assessed as hydroxy flutamide at 250 mg, po administered as single dose 4 hrs prior to hemodialysis treatment measured at starting time of dialysis and post dialysis treatment by gas chromatography; assay type: ADME, organism-based; set-up: dose 250 mg, time infinity, route oral; conditions: in vivo
# [31] = Cmax in patient (6 patients) with renal insufficiency at 250 mg, po administered as single dose by gas chromatography; assay type: ADME, organism-based; set-up: dose 250 mg, route oral; conditions: human, in vivo
structure (smiles),measurement,setting,value
CC(C)C(=O)Nc1ccc([N+](=O)[O-])c(C(F)(F)F)c1 [FLUTAMIDE],Drug excretion,[1],132 µg
same,Cmax,Homo sapiens [2],967 ng/mL
same,Time,Homo sapiens [3],6 h
same,AUC(0-t) at 24 h,[4],107 ng·h/mL
same,AUC(0-t) at 96 h,[5],98 ng·h/mL
same,AUC(0-t) at 96 h,[6],217 ng·h/mL
same,beta t1/2,Homo sapiens [7],7.3 h
same,Drug recovery,[8],1.2 mg
same,AUC(0-t),[9],74 ng·h/mL
same,Time,Homo sapiens [10],5 h
same,AUClast,Homo sapiens [11],4928 ng·h/mL
same,Activity,Homo sapiens [12],15%
same,Time,Homo sapiens [13],52 h
same,Tmax,Homo sapiens [14],2.3 h
same,AUC,Homo sapiens [15],4993 ng·h/mL
same,Time,Homo sapiens [16],7 h
same,AUC,Homo sapiens [17],907.6 ng·h/mL
same,AUC(0-t) at 4 h,[18],179 ng·h/mL
same,Time,Homo sapiens [19],56 h
same,Drug excretion,[20],5 µg
same,Cmax,Homo sapiens [21],902 ng/mL
same,Drug excretion,[22],0 µg
same,AUC,Homo sapiens [23],5527 ng·h/mL
same,AUC(0-t) at 96 h,[24],107 ng·h/mL
same,Tmax,Homo sapiens [25],1.9 h
same,Time,Homo sapiens [26],43 h
same,Cmax,Homo sapiens [27],1070 ng/mL
same,CL renal,[28],2 mL/min
same,AUC(0-t),[29],79 ng·h/mL
same,AUC,Homo sapiens [30],5963 ng·h/mL
same,Cmax,[31],53.4 ng/mL
